≈ marks a conversion by molar mass, not a printed value.
Legend:
Format in all cases: functional
Enterococcus faecium = assay: Minimum inhibitory concentration against vancomycin resistant Enterococcus faecium OC 3312
Summary of the method: (§1)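 Broth microdilution per NCCLS methods; MIC read as the lowest compound concentration inhibiting visible growth. Linezolid run as standard. Strains from a four-strain Gram-positive screening panel: S. aureus OC 2878 is methicillin-resistant, E. faecium OC 3312 is vancomycin-resistant.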

Staphylococcus aureus [1] = assay: Minimum inhibitory concentration against methicillin resistant Staphylococcus aureus OC 2878; summary of the method: as §1
Staphylococcus aureus [2] = assay: Minimum inhibitory concentration against Staphylococcus aureus broth
Summary of the method: (§2)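 Broth microdilution MIC run by National Committee for Clinical Laboratory Standards methods, with linezolid as standard. MIC is the lowest compound concentration inhibiting visible growth.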

Staphylococcus aureus [3] = assay: Minimum inhibitory concentration against Staphylococcus aureus OC 4172 in precense of 50% mouse serum
Summary of the method: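 Broth microdilution MIC against S. aureus OC 4172 (Smith, methicillin-susceptible) with 50% mouse serum in the medium, to gauge protein binding or serum inactivation. Run by NCCLS methods with linezolid as standard. MIC is the lowest concentration inhibiting visible growth.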

Enterococcus faecalis = assay: Minimum inhibitory concentration against Enterococcus faecalis ATTCC 29212; summary of the method: as §2
Mus musculus [4] = assay: Effective dose of compound after oral administration in mice with Staphylococcus aureus OC4172 (Smith) was determined
Summary of the method: (§3)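 Murine model of lethal systemic infection, with compound given orally. ED50 is the dose protecting 50% of mice from death, expressed in mg/kg/day.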

Mus musculus [5] = assay: Effective dose of compound after oral administration in murine model infected with Staphylococcus aureus OC4172 (Smith) was determined; summary of the method: as §3

| Structure (SMILES) | MIC (Enterococcus faecium) | MIC (Staphylococcus aureus [1]) | MIC (Staphylococcus aureus [2]) | MIC (Staphylococcus aureus [3]) | MIC (Enterococcus faecalis) | ED50 (Mus musculus [4]) | ED50 (Mus musculus [5]) |
| --- | --- | --- | --- | --- | --- | --- | --- |
| CC(=O)NC[C@H]1CN(c2ccc(-n3cc4cccnc4c3)c(F)c2)C(=O)O1 | 1 µg/mL (≈ 2.71 µM) | 0.5 µg/mL (≈ 1.36 µM) | 1 µg/mL (≈ 2.71 µM) | 2 µg/mL (≈ 5.43 µM) | 1 µg/mL (≈ 2.71 µM) | – | – |
| CC(=O)NC[C@H]1CN(c2ccc(N3Cc4ccccc4C3)c(F)c2)C(=O)O1 | 4 µg/mL (≈ 10.8 µM) | 1 µg/mL (≈ 2.71 µM) | 4 µg/mL (≈ 10.8 µM) | 16 µg/mL (≈ 43.3 µM) | 4 µg/mL (≈ 10.8 µM) | > 80 mg/kg/day | – |
| CCN(Cc1ccccn1)c1ccc(N2C[C@H](CNC(C)=O)OC2=O)cc1F | > 128 µg/mL | – | > 128 µg/mL | > 128 µg/mL | > 128 µg/mL | – | – |
| CC(=O)NC[C@H]1CN(c2ccc(-n3cc4cncnc4c3)c(F)c2)C(=O)O1 | 0.5 µg/mL (≈ 1.35 µM) | 1 µg/mL (≈ 2.71 µM) | 1 µg/mL (≈ 2.71 µM) | 2 µg/mL (≈ 5.41 µM) | 1 µg/mL (≈ 2.71 µM) | – | – |
| CC(=O)NC[C@H]1CN(c2ccc(-n3cc4ccncc4c3)c(F)c2)C(=O)O1 | 0.5 µg/mL (≈ 1.36 µM) | 0.5 µg/mL (≈ 1.36 µM) | 0.5 µg/mL (≈ 1.36 µM) | 1 µg/mL (≈ 2.71 µM) | 1 µg/mL (≈ 2.71 µM) | – | – |
| CC(=O)NC[C@H]1CN(c2ccc(N3C(=O)c4ccncc4C3=O)c(F)c2)C(=O)O1 | > 128 µg/mL | – | > 128 µg/mL | > 128 µg/mL | > 128 µg/mL | – | – |
| CC(=O)NC[C@H]1CN(c2ccc(N3C(=O)c4cccnc4C3=O)c(F)c2)C(=O)O1 | > 128 µg/mL | – | > 128 µg/mL | > 128 µg/mL | > 128 µg/mL | – | – |
| CC(=O)NC[C@H]1CN(c2ccc(N3Cc4ncccc4C3=O)c(F)c2)C(=O)O1 | 8 µg/mL (≈ 20.8 µM) | 4 µg/mL (≈ 10.4 µM) | 16 µg/mL (≈ 41.6 µM) | 8 µg/mL (≈ 20.8 µM) | 16 µg/mL (≈ 41.6 µM) | – | – |
| CC(=O)NC[C@H]1CN(c2ccc(N3Cc4ccncc4C3)c(F)c2)C(=O)O1 | 1 µg/mL (≈ 2.7 µM) | 0.5 µg/mL (≈ 1.35 µM) | 1 µg/mL (≈ 2.7 µM) | 1 µg/mL (≈ 2.7 µM) | 1 µg/mL (≈ 2.7 µM) | – | – |
| CC(=O)NC[C@H]1CN(c2ccc(N3C(=O)c4ccccc4C3=O)c(F)c2)C(=O)O1 | 32 µg/mL (≈ 80.5 µM) | 16 µg/mL (≈ 40.3 µM) | 32 µg/mL (≈ 80.5 µM) | 128 µg/mL (≈ 322 µM) | 64 µg/mL (≈ 161 µM) | – | – |
| CCN(Cc1cccnc1)c1ccc(N2C[C@H](CNC(C)=O)OC2=O)cc1F | 16 µg/mL (≈ 41.4 µM) | 8 µg/mL (≈ 20.7 µM) | 16 µg/mL (≈ 41.4 µM) | 32 µg/mL (≈ 82.8 µM) | 16 µg/mL (≈ 41.4 µM) | – | – |
| CC(=O)NC[C@H]1CN(c2ccc(N3Cc4cccnc4C3=O)c(F)c2)C(=O)O1 | 8 µg/mL (≈ 20.8 µM) | 8 µg/mL (≈ 20.8 µM) | 8 µg/mL (≈ 20.8 µM) | 8 µg/mL (≈ 20.8 µM) | 32 µg/mL (≈ 83.3 µM) | – | – |
| CC(=O)NC[C@H]1CN(c2ccc(N3Cc4ccccc4C3=O)c(F)c2)C(=O)O1 | 8 µg/mL (≈ 20.9 µM) | 4 µg/mL (≈ 10.4 µM) | 4 µg/mL (≈ 10.4 µM) | 16 µg/mL (≈ 41.7 µM) | 8 µg/mL (≈ 20.9 µM) | – | – |
| CC(=O)NC[C@H]1CN(c2ccc(N3Cc4cccnc4C3)c(F)c2)C(=O)O1 | 0.5 µg/mL (≈ 1.35 µM) | 0.25 µg/mL (≈ 0.675 µM) | 0.5 µg/mL (≈ 1.35 µM) | 1 µg/mL (≈ 2.7 µM) | 0.5 µg/mL (≈ 1.35 µM) | – | – |
| CC(=O)NC[C@H]1CN(c2ccc(N3Cc4cncnc4C3)c(F)c2)C(=O)O1 | 1 µg/mL (≈ 2.69 µM) | 1 µg/mL (≈ 2.69 µM) | 1 µg/mL (≈ 2.69 µM) | 2 µg/mL (≈ 5.39 µM) | 2 µg/mL (≈ 5.39 µM) | – | – |
| CC(=O)NC[C@H]1CN(c2ccc(N3CCOCC3)c(F)c2)C(=O)O1 [LINEZOLID] | 2 µg/mL (≈ 5.93 µM) | 1 µg/mL (≈ 2.96 µM) | – | – | – | – | 8 mg/kg/day |

— ChEMBL document CHEMBL1144984, “Synthesis and antibacterial activity of pyrroloaryl-substituted oxazolidinones” (2003)
